Screening results deposited in PubChem BioAssay by several laboratories.
Sampled rows, rich in hits. Any-hit rate of the full collection: about 2.7%.
NR1D1 modulator – modulates human Rev-erb alpha binding to DNA | P20393 | Rev-erbα–FITC-DNA binding, fluorescence polarization, 90 min | activity, % at 10 µM | 370,000 compounds, 0.79% hits | AID 1259318;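 active = activity above about 14%, limit read from the data; passing the limit was not always enough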
NR2E3 ag-1 – agonists of human NR2E3 nuclear receptor; inhibition of corepressor binding, % at 3.98 µM; 360,000 compounds, 0.35% hits; CHO-S Gal4-NCOR/VP16-NR2E3 two-hybrid, luciferase; Q9Y5X4; AID 602229;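 active = inhibition above the mean of all tested compounds plus 3 SD, cut at about 70% in these data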;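 also: higher means lower luciferase signal from less NR2E3 corepressor binding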
NR2E3 ag-2 – agonists of human nuclear receptor NR2E3; Q9Y5X4; GST-NR2E3/biotin-RetCOR TR-FRET, 1536-well; inhibition of corepressor binding, % at 4.78 µM; 320,000 compounds, 0.12% hits; AID 2300;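 active = percent inhibition above the cutoff of mean plus 3 SD of all tested compounds, set per screening campaign, cut at about 20% in these data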
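Material: NR2E3–RetCOR corepressor complex / Amount: 1.35 nM GST-NR2E3 / Medium: Tris pH 7.5 / Compound: single nominal compound dose of 4.8 µM / Incubation: 5 h at 4 °C / Technique: TR-FRET, Eu(K)-anti-GST donor, streptavidin-D2 acceptor, ex 340, em 617/671 nm / Read-out basis: percent loss of FRET ratio relative to control wells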
PG9 binder – PG9 antibody binding by small molecule; TR-FRET gp120-PG9 antibody binding; inhibition, % at 6.7 µM; 360,000 compounds, 0.43% hits; in the data active = inhibition above about 8.5%
MC4R barr agon – activates human MC4R beta-arrestin recruitment. U2OS MC4R beta-arrestin complementation, luminescence; percent of melanotan II response, DMSO zero. 360,000 compounds, 0.98% hits. activation, % at 8.9 µM. P32245. AID 540308;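 active = activation above a per-plate cutoff, the mean activation of sample wells on that plate plus 3 SD, cut at about 8% in these data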
MC4R antagonist – human MC4R antagonism in cAMP assay; 360,000 compounds, 0.48% hits; inhibition, % at 6.5 µM; AID 540295; MC4R-expressing cells, MTII-stimulated cAMP, LANCE TR-FRET; P32245;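 active = inhibition above its plate's cutoff, the mean of tested wells on that plate plus 3 SD, cut at about 29% in these data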
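Material: U2OS-MC4R stable cell line | Reagent: Melanotan II challenge after compound preincubation | Doses: One concentration, 6.5 µM nominal | Incubation: 30-min compound preincubation, 1-h Melanotan II challenge, 1-h detection, room temperature | Signal: TR-FRET cAMP assay | Replicates: One well per compound, no replicates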
MC4R barr ag – human MC4R beta-arrestin agonism confirmation. shares compounds with MC4R barr agon. 2,400 compounds, 31% hits. U2OS MC4R beta-arrestin recruitment, luminescence; scaled DMSO 0%, Melanotan II 100%. activation, % at 8.9 µM;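 active = mean activation across replicates above the hit cutoff set in the earlier primary screen, cut at about 8% in these data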
MOR-DOR barr ag – OPRM1-OPRD1 heterodimer agonism counter-screen | shares compounds with MC4R barr agon | U2OS PathHunter beta-arrestin, beta-gal luminescence; percent of deltorphin B response, DMSO zero | activation, % at 9.2 µM | 2,400 compounds, 5.8% hits | AID 602194;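 active = mean activation across replicates exceeds the hit threshold derived in the earlier primary screen, cut at about 18% in these data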
Hits are given with their value; . = inactive; / = no result shown.

SMILES | NR1D1 modulator | NR2E3 ag-1 | NR2E3 ag-2 | PG9 binder | MC4R barr agon | MC4R antagonist | MC4R barr ag | MOR-DOR barr ag
Cc1coc2c(C)c3oc(=O)c(CCC(=O)N(C)CC(=O)O)c(C)c3cc12 | . | . | . | . | . | . | / | /
Cc1ccc(C2=Nc3ccccc3N=C(c3ccco3)C2)c(O)c1 | . | . | . | . | 17 | . | . | .
COc1ccc(-c2sc3cc4c(cc3c2C#CC2(N)CCCCC2)OCO4)cc1 | . | . | . | . | 16 | . | . | .
COc1cc(NS(=O)(=O)c2ccc(NC(=S)NC(=O)c3sc4ccccc4c3Cl)cc2)ncn1 | . | . | . | . | 15 | . | 19 | .
C=CCn1c(CSc2ccccc2[N+](=O)[O-])n[nH]c1=S | . | . | . | . | . | . | / | /
Cc1cc(C)c(/C=N/NC(=O)c2nnn(-c3nonc3N)c2CN2CCC(C)CC2)c(C)c1 | . | . | . | . | 17 | . | 16 | .
O=C(COC(=O)c1cccc(S(=O)(=O)N2CCCCCC2)c1)NCc1ccc(Cl)cc1 | . | . | / | . | 9.8 | . | . | .
COc1ccccc1C(=O)Nc1ccccc1N1CCOCC1 | . | . | . | . | . | . | / | /
CCC1(CC)Cc2ccccc2-c2nc(NN)[nH]c(=O)c21 | . | . | . | . | . | . | / | /
CCOc1ccc(-c2n[nH]c(C)c2Oc2ccccc2OC)c(O)c1 | . | . | . | . | 12 | . | . | .
O=C(O)Cn1cccc1C(=O)c1ccccc1 | . | . | . | / | . | . | / | /
O=[N+]([O-])c1cccc(-c2nc(-c3ccccc3)c(-c3cccs3)[nH]2)c1 | . | . | . | . | . | . | / | /
COC(=O)C1=CN(C2CCCCC2)C=C(C(=O)OC)C1c1ccc2c(c1)OCO2 | . | . | . | . | . | . | / | /
C=CCN1C[C@@H](COCc2ccccc2)Oc2cc(F)ccc2S1(=O)=O | . | / | / | / | / | / | / | /
N#C/C(=C\c1cn(CCOc2ccccc2)c2ccccc12)C(=O)NCc1cccs1 | . | . | . | . | 23 | . | . | .
CCOc1ccc(C(=O)Nc2ccc(N3CCN(C(=O)c4ccco4)CC3)cc2)cc1Br | . | . | / | . | 14.4 | . | . | .
CCCc1c(C(=O)N/N=C/c2cccc3ccccc23)nnn1-c1nonc1N | . | . | . | . | 17 | . | . | .
Cc1cc(C)cc(OCC(O)CN2CCC(CN3C(=O)c4cccc5cccc(c45)C3=O)CC2)c1 (centres undefined) | . | . | . | . | 30.5 | . | 33.4 | .
CC(=O)c1ccc(NC(=O)COC(=O)c2ccccc2Nc2ccccc2)cc1 | . | . | . | . | 10 | . | . | .
CCN(CC)CCN(C(=O)CCS(=O)(=O)c1ccccc1)c1nc2c(C)cc(C)cc2s1 | . | . | . | . | 12 | . | . | .
CC(C)c1c(C(=O)N/N=C/c2ccc(OCc3ccccc3)cc2)nnn1-c1nonc1N | . | . | . | . | 14 | . | . | .
CN(c1ccccc1)S(=O)(=O)c1cccc(NC(=O)c2cncc(Br)c2)c1 | . | . | . | . | . | . | / | /
CCNC(=O)n1cc(-n2cncn2)c(-c2ccc(Cl)cc2)n1 | . | . | . | . | . | . | / | /
CC1=CC(C)(C)n2c(O)c(N=NC(N)=S)c3cc(C)cc1c32 | . | . | . | . | 15.5 | . | 13.7 | .
Cc1ccc(-c2nnc(-c3ccccc3)c(-c3ccccc3)n2)cc1 | . | . | . | . | . | . | / | /
SMILES | NR1D1 modulator | NR2E3 ag-1 | NR2E3 ag-2 | PG9 binder | MC4R barr agon | MC4R antagonist | MC4R barr ag | MOR-DOR barr ag
CCOC(=O)/C(C#N)=C/c1ccc(OCC(=O)Nc2ccc(C)c(C)c2)c(OC)c1 | . | . | . | . | . | . | / | /
COc1ccccc1C(=O)NNC(=O)c1ccncc1 | . | . | . | . | . | . | / | /
CCCCOc1ccc(C(=O)NC2CCCCN(Cc3cccc(C(F)(F)F)c3)C2=O)cc1 (centres undefined) | . | / | / | / | / | / | / | /
O=C(c1cc(-c2ccc(O)cc2)on1)N1CCN(c2ccc(F)cc2)CC1 | . | . | . | . | 10.6 | . | . | .
O=C(COC(=O)c1ccc(S(=O)(=O)N2CCCCC2)cc1)Nc1ccccc1Cl | . | . | / | . | 23.2 | . | . | .
Cc1ccc(C(=O)OCn2ncc(Cl)c(Cl)c2=O)cc1 | . | . | . | . | . | . | / | /
C[C@H]1CN([C@@H](C)CO)C(=O)CCCn2cc(nn2)CO[C@@H]1CN(C)S(C)(=O)=O | . | . | / | . | . | . | / | /
Cc1cc(C)cc(NC(=O)CN2CCN(C(=O)c3cccs3)CC2)c1 | . | . | / | . | . | . | / | /
Cc1ccc(C)c(OCCn2cc(/C=C(\C#N)C(=O)NCc3ccco3)c3ccccc32)c1 | . | . | . | . | 11 | . | 12 | .
COc1ccc(OC)c(NC(=S)NC(=O)c2ccc(Br)o2)c1 | . | . | . | . | 10.6 | . | . | 19.2
Cc1cccc(-n2c(O)c(C=Nc3ccccc3O)c3ccccc3c2=O)n1 | . | . | . | . | . | . | / | /
COc1ccc(-c2sc3ccc(N4CCOCC4)cc3c2C#CC2(O)CCCCC2)cc1 | . | . | / | . | 32 | . | 45 | .
O=C(CCNC(=O)c1ccco1)NCCc1c[nH]c2ccccc12 | . | . | / | . | . | . | / | /
COc1ccc(-c2ccc(/C=C3/C(=N)N4C(C)=CSC4=NC3=O)o2)c([N+](=O)[O-])c1 | . | . | . | . | 61 | . | . | .
CCOc1cc(S(=O)(=O)NCc2cccs2)ccc1Cl | . | . | . | . | . | . | / | /
Cc1cnc(CNC(=O)C2CCC(=O)N(CCc3cccc(F)c3)C2)[nH]1 (centres undefined) | . | . | . | . | . | . | / | /
O=C(CN1C(=O)NC2(CCOc3ccccc32)C1=O)c1ccc(Cl)cc1 (centres undefined) | . | . | . | . | . | . | / | /
O=C(CSc1nc(-c2ccc(F)cc2)cc(C(F)(F)F)n1)Nc1ccc2c(c1)OCO2 | . | . | . | . | 16.7 | . | . | .
O=C(Nc1ccccc1-c1ccccc1)c1cc(C(F)(F)F)cc(C(F)(F)F)c1 | . | . | . | . | 17.2 | . | . | .
COc1cc(-c2nc(-c3ccc(NC(=O)c4ccc5c(c4)OCO5)cc3)no2)cc(OC)c1OC | . | . | . | . | 23 | . | 28 | 24
CCN(CC)S(=O)(=O)c1ccc(Cl)c(NC(=O)COc2ccc(OC)cc2)c1 | . | . | . | . | 30.6 | . | 17.0 | 26.2
